Legend:
[1] = Inhibition of hedgehog signaling pathway in mouse NIH/3T3 cells by Gli1-luciferase reporter gene assay; type: cell-based; settings: NIH3T3
[2] = Clearance in Sprague-Dawley rat at 1 mg/kg, iv; type: ADME, organism-based; parameters: dose 1 mg/kg, route intravenous; settings: in vivo
How it was run: (§1)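 SD rats given a single 1 mg/kg iv dose in 5% DMA + 5% Tween-80. Plasma concentration–time data were analysed by a noncompartmental approach.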

Rattus norvegicus = experiment: Volume of distribution at steady state in Sprague-Dawley rat at 5 mg/kg, po; type: ADME, organism-based; parameters: dose 5 mg/kg, route oral; settings: in vivo
How it was run: (§2)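 SD rats dosed orally at 5 mg/kg in 0.5% HPMC + 0.3% Tween-80 (pH 2.8). Blood samples (n = 3) were centrifuged at 4000 rpm for 5 min at 4 °C. Plasma concentration–time data were analysed noncompartmentally.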

[3] = AUC in Sprague-Dawley rat at 1 mg/kg, iv; type: ADME, organism-based; parameters: dose 1 mg/kg, route intravenous; settings: plasma; how it was run: as §1
[4] = Cmax in Sprague-Dawley rat at 5 mg/kg, po; type: ADME, organism-based; parameters: dose 5 mg/kg, route oral; settings: in vivo; how it was run: as §2
[5] = Cmax in Sprague-Dawley rat at 1 mg/kg, iv; type: ADME, organism-based; parameters: dose 1 mg/kg, route intravenous; settings: in vivo; how it was run: as §1
[6] = Clearance in Sprague-Dawley rat at 5 mg/kg, po; type: ADME, organism-based; parameters: dose 5 mg/kg, route oral; settings: in vivo; how it was run: as §2
[7] = Mean residence time (0 to t) in Sprague-Dawley rat at 5 mg/kg, po; type: ADME, organism-based; parameters: dose 5 mg/kg, route oral; settings: in vivo; how it was run: as §2
[8] = Mean residence time (0 to t) in Sprague-Dawley rat at 1 mg/kg, iv; type: ADME, organism-based; parameters: dose 1 mg/kg, route intravenous; settings: Sprague-Dawley, in vivo; how it was run: as §1
[9] = Half life in Sprague-Dawley rat at 5 mg/kg, po; type: ADME, organism-based; parameters: dose 5 mg/kg, route oral; settings: in vivo; how it was run: as §2
[10] = Oral bioavailability in Sprague-Dawley rat at 5 mg/kg; type: ADME, organism-based; settings: in vivo
How it was run: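 Oral dosing of SD rats at 5 mg/kg in 0.5% HPMC + 0.3% Tween-80 (pH 2.8), with blood samples n = 3, alongside iv dosing at 1 mg/kg in 5% DMA + 5% Tween-80. Plasma concentration–time data were analysed noncompartmentally.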

[11] = Volume of distribution at steady state in Sprague-Dawley rat at 1 mg/kg, iv; type: ADME, organism-based; parameters: dose 1 mg/kg, route intravenous; settings: Sprague-Dawley, in vivo, read-out: Vdss; how it was run: as §1
[12] = Half life in Sprague-Dawley rat at 1 mg/kg, iv; type: ADME, organism-based; parameters: dose 1 mg/kg, route intravenous; settings: in vivo; how it was run: as §1
[13] = AUC in Sprague-Dawley rat at 5 mg/kg, po; type: ADME, organism-based; parameters: dose 5 mg/kg, route oral; settings: plasma; how it was run: as §2
[14] = Ratio of GDC-0449 IC50 to compound IC50 for hedgehog signaling pathway in mouse NIH/3T3 cells by Gli1-luciferase reporter gene assay; type: cell-based

SMILES	IC50 [1] [nM]	other results
Cc1ccc(CN(C)C(C)C)cc1NC(=O)c1ccc(Nc2ncc(C)c(-c3ccc(OC(F)(F)F)cc3)n2)cc1	0.89	–
CCCN(C)Cc1ccc(C)c(NC(=O)c2ccc(Nc3ncc(C)c(-c4cnn(C)c4)n3)cc2)c1	17.5	–
Cc1ccc(CN2CCOCC2)cc1NC(=O)c1ccc(Nc2ncc(C)c(-c3cnn(C)c3)n2)cc1	1.3	clearance [2]: 14.3 mL/min/kg; Vdss (Rattus norvegicus): 2.9 L/kg; AUC [3]: 1200 ng·h/mL; Cmax [4]: 1500 ng/mL; Cmax [5]: 2100 ng/mL; CL/F [6]: 23.9 mL/min/kg; MRT last [7]: 2.4 h; MRT last [8]: 0.81 h; half-life [9]: 1.4 h; bioavailability [10]: 63.6%; Vd [11]: 0.9 L/kg; half-life [12]: 0.8 h; AUC [13]: 3800 ng·h/mL
Cc1ccc(CN(CCO)CCO)cc1NC(=O)c1ccc(Nc2ncc(C)c(-c3cnn(C)c3)n2)cc1	31.9	–
Cc1ccc(CN2CCN(C)CC2)cc1NC(=O)c1ccc(Nc2ncc(C)c(-c3ccc(OC(F)(F)F)cc3)n2)cc1	0.45	–
Cc1ccc(CN2CCCC2)cc1NC(=O)c1ccc(Nc2ncc(C)c(-c3cnn(C)c3)n2)cc1	9.2	–
Cc1ccc(CNCCN2CCCCC2)cc1NC(=O)c1ccc(Nc2ncc(C)c(-c3ccc(OC(F)(F)F)cc3)n2)cc1	33.6	–
Cc1ccc(CNc2ccccc2)cc1NC(=O)c1ccc(Nc2ncc(C)c(-c3ccc(OC(F)(F)F)cc3)n2)cc1	1.1	–
Cc1ccc(CN2C(C)(C)CC(=O)CC2(C)C)cc1NC(=O)c1ccc(Nc2ncc(C)c(-c3ccc(OC(F)(F)F)cc3)n2)cc1	0.29	–
Cc1ccc(CN2CCSCC2)cc1NC(=O)c1ccc(Nc2ncc(C)c(-c3ccc(OC(F)(F)F)cc3)n2)cc1	0.34	Ratio IC50 [14]: 7
Cc1ccc(CNCCO)cc1NC(=O)c1ccc(Nc2ncc(C)c(-c3ccc(OC(F)(F)F)cc3)n2)cc1	1.1	–
Cc1ccc(CN2CCNC(=O)C2)cc1NC(=O)c1ccc(Nc2ncc(C)c(-c3ccc(OC(F)(F)F)cc3)n2)cc1	2	–
Cc1ccc(CN(C)C)cc1NC(=O)c1ccc(Nc2ncc(C)c(-c3ccc(OC(F)(F)F)cc3)n2)cc1	0.59	–
Cc1ccc(CN2CCN(C(=O)C3CC3)CC2)cc1NC(=O)c1ccc(Nc2ncc(C)c(-c3ccc(OC(F)(F)F)cc3)n2)cc1	1.3	–
CCN(CC)Cc1ccc(C)c(NC(=O)c2ccc(Nc3ncc(C)c(-c4ccc(OC(F)(F)F)cc4)n3)cc2)c1	0.23	–
Cc1ccc(CNC2CCCC2)cc1NC(=O)c1ccc(Nc2ncc(C)c(-c3ccc(OC(F)(F)F)cc3)n2)cc1	1.6	–
Cc1ccc(CN(C2CCCCC2)C2CCCCC2)cc1NC(=O)c1ccc(Nc2ncc(C)c(-c3ccc(OC(F)(F)F)cc3)n2)cc1	2.7	–
Cc1ccc(CN2CC3CCN(C)C3C2)cc1NC(=O)c1ccc(Nc2ncc(C)c(-c3ccc(OC(F)(F)F)cc3)n2)cc1 (stereo not given)	10.5	–
Cc1ccc(CN2CCCC2)cc1NC(=O)c1ccc(Nc2ncc(C)c(-c3ccc(OC(F)(F)F)cc3)n2)cc1	0.43	Ratio IC50 [14]: 7
CCNCc1ccc(C)c(NC(=O)c2ccc(Nc3ncc(C)c(-c4ccc(OC(F)(F)F)cc4)n3)cc2)c1	0.72	–
CS(=O)(=O)c1ccc(C(=O)Nc2ccc(Cl)c(-c3ccccn3)c2)c(Cl)c1 [VISMODEGIB]	7.2	half-life [12]: 1.6 h
CCN1CCN(Cc2ccc(C)c(NC(=O)c3ccc(Nc4ncc(C)c(-c5ccc(OC(F)(F)F)cc5)n4)cc3)c2)CC1	0.77	–
Cc1ccc(CN2CCN(c3ccccc3)CC2)cc1NC(=O)c1ccc(Nc2ncc(C)c(-c3ccc(OC(F)(F)F)cc3)n2)cc1	2	–
Cc1ccc(CN2CCC(=O)CC2)cc1NC(=O)c1ccc(Nc2ncc(C)c(-c3ccc(OC(F)(F)F)cc3)n2)cc1	0.28	–

Source: ChEMBL document CHEMBL3112531, “Synthesis and evaluation of 4-(2-pyrimidinylamino) benzamides inhibitors of hedgehog signaling pathway” (Bioorg Med Chem Lett, 2014)
